# Rows were chosen to be rich in hits. Some 1.7% of all compounds tested hit in one or more screens of this group.
# Beta2AR agonist: human beta-2 adrenergic receptor agonism by FAP. AID 504454. response, % (concentration not given with the values). 340,000 tested, 0.43% active. Am2.2-beta2AR cells, FAP receptor internalization, flow cytometry. P07550;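 active = response above a set limit, near 3 SD of response in nonfluorescent compounds, cut at about 42% in these data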
# CCR6 antagonist: CCR6 (human) receptor antagonism. CHO-K1 CCR6 PathHunter beta-arrestin, luminescence, CCL20-stimulated. inhibition, % at 20 µM. P51684. 340,000 tested, 0.49% active;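 active = compounds whose inhibition of the agonist-driven luminescence signal at 20 µM reaches about 50%, limit read from the data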;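 note: cells stimulated with CCL20 at 14 nM final; plate controls were DMSO with CCL20 for no effect and DMSO without agonist for full effect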
# Target sequence (P51684 whole entry, looked up): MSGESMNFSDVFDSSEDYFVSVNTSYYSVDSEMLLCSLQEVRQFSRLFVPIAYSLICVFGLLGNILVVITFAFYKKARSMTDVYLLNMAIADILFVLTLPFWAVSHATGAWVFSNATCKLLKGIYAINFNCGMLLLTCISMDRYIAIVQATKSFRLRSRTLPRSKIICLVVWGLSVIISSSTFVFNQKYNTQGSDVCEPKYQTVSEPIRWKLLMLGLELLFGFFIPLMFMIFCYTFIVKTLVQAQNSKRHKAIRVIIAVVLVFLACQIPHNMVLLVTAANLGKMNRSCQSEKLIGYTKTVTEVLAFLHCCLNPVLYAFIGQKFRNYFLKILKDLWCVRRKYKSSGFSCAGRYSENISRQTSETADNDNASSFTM
# APJ agonist: activates the human apelin receptor APJ; P35414; CHO-K1 APJ PathHunter beta-arrestin, luminescence; 0% DMSO wells, 100% apelin; activation, % at 20 µM; 330,000 tested, 0.11% active; AID 2520;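 active = activation more than six SD over the plate average, tested at 20 µM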;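 note: 0% = DMSO alone and 100% = apelin-13 at 10 nM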
#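 Test system: CHO-K1 APJ beta-arrestin complementation cell line. Amount: cell density 1000 per well. Controls: DMSO negative, 10 nM Apelin-13 positive. Signal: luminescent beta-gal fragment complementation, chemiluminescent substrate. Read-out basis: agonist-driven arrestin binding to APJ. Timing: compound stimulation 90 min at 25 °C, detection 60 min.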
# APJ antag: antagonists of human APJ apelin receptor; P35414; CHO-K1 APJ beta-arrestin complementation, luminescence; inhibition, % at 20 µM; 330,000 tested, 0.32% active;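 active = inhibition above about 40% at 20 µM, limit read from the data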;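 note: cells challenged with 10 nM apelin-13 agonist together with compound; plate controls were apelin-13 plus DMSO wells for no effect and DMSO wells lacking apelin-13 for full effect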
# PfG6PD inh: PfG6PD (Plasmodium falciparum) enzyme inhibition | inhibition, % at 20 µM | 350,000 tested, 0.78% active | PfGluPho enzyme, NADPH resazurin-diaphorase fluorescence;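 active = inhibition reaching at least a set limit at 20 µM in the primary screen, cut at about 59% in these data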;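 note: 0% = DMSO wells with substrate and 100% = DMSO wells lacking glucose-6-phosphate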
# CXCR6 inh: CXCR6 (human) receptor inhibition. AID 602244. O00574. CHO-K1 PathHunter CXCR6 beta-arrestin, luminescence. inhibition, % at 20 µM. 360,000 tested, 0.36% active; in the data active = inhibition above about 34%, passing the limit was not always enough;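 note: antagonist mode with CXCL16 agonist at 10 nM final; 0% = 10 nM CXCL16 with DMSO and 100% = unstimulated wells without agonist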
# PfGluPho conf: PfG6PD inhibition, single-dose confirmed; 2,400 tested, 34% active; recombinant PfGluPho, NADPH-diaphorase-resazurin fluorescence; inhibition, % at 20 µM; shares compounds with PfG6PD inh;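 active = inhibition of at least 50% at 20 µM in any single replicate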;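 note: 0% = DMSO with substrate and 100% = DMSO lacking glucose-6-phosphate substrate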
# Diaph ctr 10uM: diaphorase inhibition or oxidation at 10 uM NADPH; shares compounds with PfG6PD inh; diaphorase-coupled resazurin reduction, fluorescence, NADPH 10 uM; inhibition, % at 20 µM; 820 tested, 39% active;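 active = average inhibition reaching 50% or more with the compound at 20 µM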;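 note: resorufin red fluorescence formed as diaphorase reduces resazurin using NADPH; 0% = DMSO with enzyme and 100% = DMSO without enzyme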
# Diaph ctr 30uM: diaphorase inhibition or oxidation at 30 uM NADPH | shares compounds with PfG6PD inh | Diaphorase/resazurin coupled assay, resorufin fluorescence | inhibition, % at 20 µM | 820 tested, 29% active;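 active = inhibition averaging 50% or more, tested at 20 µM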;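 note: 0% = DMSO with enzyme and 100% = DMSO wells lacking diaphorase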
# Active calls of the source: *; . = not tested or not shown.
SMILES,Beta2AR agonist,CCR6 antagonist,APJ agonist,APJ antag,PfG6PD inh,CXCR6 inh,PfGluPho conf,Diaph ctr 10uM,Diaph ctr 30uM
Cc1cc(C)c(C)c(Cn2c(CO)nc3ccccc32)c1C,0,-2,-2,17,69*,-16,36,.,.
COc1ccc(C)cc1Nc1n[n+](-c2ccccc2)c(-c2c(OC)ccc3ccccc23)s1,20,9,17,-8,115*,-10,75*,69*,50
CC1CCCN(CC(O)CN2CCN(CC(O)CN3CCCC(C)C3)C(C)C2)C1 (stereo unspecified),-4,-3,.,.,-11,-9,.,.,.
O=NN(C(=O)NC1CCC(C(=O)O)CC1)C1CCC(C(=O)O)CC1 (stereo unspecified),.,.,.,.,.,3,.,.,.
CCOC(=O)c1c(NC(C)=O)sc2c1CCC(C=O)=C2Sc1ccccc1,-140,38,5,-39,53,29,.,.,.
C[C@@H]1CN([C@@H](C)CO)C(=O)CCCn2nncc2CO[C@H]1CN(C)C(=O)C1CCCCC1,.,.,.,.,0,4,.,.,.
Cc1[nH]c(=S)c(C#N)c(C)c1C(=O)Nc1ccccc1,7,12,3,-15,62*,8,37,.,.
CCOc1ccccc1N1CSC2=C(C#N)C(c3c(OC)ccc4ccccc34)CC(=O)N2C1 (stereo unspecified),3,13,1,-7,74*,1,31,.,.
Oc1ccccc1NCC(O)Cn1ccc2ccccc21 (stereo unspecified),-346,20,6,-34,66*,2,28,.,.
COc1ccc(-c2n[nH]c(C)c2-c2cscn2)c(O)c1,-3,4,-1,4,-17,-1,.,.,.
Cc1ccc2nc(-c3sc4nc(C)cc(C)c4c3N)[nH]c2c1,-4,-16,-2,1,77*,-6,12,.,.
Brc1ccc(Nc2nc(-c3cccnc3)cs2)cc1,1,1,-3,2,48,5,.,.,.
Cn1c(=N)n(CC(O)c2cccc3ccccc23)c2ccccc21 (stereo unspecified),8,-6,-3,-11,80*,-7,62*,63*,52*
Cc1cccc(OCC(=O)NCC(=O)N/N=C/c2ccc(O)cc2O)c1,11,3,0,-14,-36,2,.,.,.
CCN(CC(=O)Nc1ccccc1OC)C(=O)CN1C(=O)NC(C)(c2ccccc2)C1=O (stereo unspecified),3,13,1,7,-10,10,.,.,.
O=C(O)c1ccccc1-c1cn2cc(Cl)ccc2n1,0,-4,-2,-16,8,2,.,.,.
O=C(O)c1[nH]c2ccc(Br)cc2c1CCN1C(=O)c2cccc([N+](=O)[O-])c2C1=O,11,2,2,-60,-17,-10,.,.,.
O=C1NC[C@@H](CCCCN2C[C@H](Cc3ccc(O)cc3)N(CCc3ccccc3)C(=O)C2=O)N(Cc2ccccc2)C1=O,.,.,.,.,.,-4,.,.,.
O=C1c2cc(CO)cc(O)c2C(=O)c2c(O[C@@H]3OC(CO)[C@@H](O)[C@@H](O)[C@@H]3O)cccc21 (stereo partly specified),-2,-5,-4,-176,-2,-2,.,.,.
CN(C)c1cc(N/N=C/c2ccc(Cl)cc2)nc(N(C)C)n1,7,-11,.,.,42,-5,.,.,.
O=C(O)c1ccc(-n2nc(C(F)(F)F)cc2-c2cccs2)cc1,1,5,-1,13,-42,6,.,.,.
COC(=O)c1sc2nc(-c3ccco3)ccc2c1N,0,16,0,4,76*,-3,-4,.,.
O=C(O)c1ccccc1C(=O)Nc1cccc([N+](=O)[O-])c1,-2,11,-4,15,-12,0,.,.,.
Cc1cc(NC(=O)CN2CCN(c3ccc(O)cc3)CC2)no1,1,-8,0,8,68*,-7,36,.,.
COc1ccc(CCCC(=O)N/N=C/c2ccccc2OC)cc1,0,21,-2,7,98*,-6,67*,70*,57*
SMILES,Beta2AR agonist,CCR6 antagonist,APJ agonist,APJ antag,PfG6PD inh,CXCR6 inh,PfGluPho conf,Diaph ctr 10uM,Diaph ctr 30uM
COc1ccc(C2CC(=O)N3CN(c4ccc(C)c(Cl)c4)CSC3=C2C#N)cc1OC (stereo unspecified),11,0,0,-1,59*,-6,3,.,.
CC(=O)Nc1ccc(NC(=O)c2ccccc2Sc2ccc([N+](=O)[O-])cc2Cl)cc1,1,-9,1,-21,48,-7,15,.,.
CCn1c(N)c(C(=O)NC)sc1=S,5,-1,6,19,80*,11,50*,-27,-20
O=C1NC(=O)C2(CCCC2C(=O)O)N1 (stereo unspecified),-4,12,.,.,-8,10,.,.,.
Cc1ccc(S(=O)(=O)N(C)/C(=N/S(=O)(=O)c2ccccc2)c2ccccc2)cc1,-17,-4,-3,-4,82*,2,46,.,.
CC(=O)Nc1cc(C(=O)OCC(=O)c2ccc(C)cc2)ccc1C,-1,-19,-2,-6,-15,26,.,.,.
O=C(NCCO)c1ccc2nc(-c3ccco3)c(-c3ccco3)nc2c1,-6,6,11,7,72*,5,19,.,.
CC1(OC(=O)CCc2ccccc2)C(=O)C=C2C=C(c3ccc(C#N)cc3)N(C3CC3)C=C2C1=O (stereo unspecified),6,-10,24,-2,83*,-17,49,.,.
Oc1ccc2ccccc2c1-c1sc(Nc2ccccc2)n[n+]1-c1ccc(F)cc1,-171,3,17,7,6,14,.,.,.
Cc1cc(C(=O)N/N=C/c2cccc([N+](=O)[O-])c2)c(C)n1-c1ccccc1,1,18,-1,-11,60*,13,28,.,.
COc1ccc(N2CC(C(=O)OCC(=O)Nc3cccc(C)c3)CC2=O)cc1 (stereo unspecified),10,-2,-3,15,-9,0,.,.,.
COc1ccc(NS(=O)(=O)c2ccc(N3CCCC3)c(NC(=S)Nc3ccc(SC(F)F)cc3)c2)cc1,5,31,-5,22,69*,4,37,.,.
O=C(CSc1ncn(-c2ccccc2)n1)N1CCc2ccccc21,-20,-10,3,2,60*,-16,6,.,.
COc1ccc(Br)c(OC)c1C(=O)NC(=O)Nc1nc(C)cc(C)n1,-2,1,1,-12,106*,4,74*,68*,65*
CC(=O)Nc1ccc(S(=O)(=O)/N=C2\C(=O)c3ccccc3C([O-])=C2n2cc[n+](-c3ccccn3)c2)cc1,11,4,7,-68,69*,-7,56*,35,36
Nc1ccccc1SSc1ccccc1N,1,10,-3,-12,69*,0,44,.,.
Cc1ccc(Sc2ncccc2C(=O)NCC(c2ccc(F)cc2)N2CCOCC2)cc1C (stereo unspecified),2,13,-5,5,2,2,.,.,.
COc1ccc(CCn2c(NN=C(C)C)nc3c2c(=O)[nH]c(=O)n3C)cc1,3,12,9,-63,118*,-9,51*,-1,-7
